Active and inactive are the calls of the source. No cut-off for these calls is given here.
Experiments:
[1] = Antitumor activity against mouse early Lewis lung carcinoma allografted in BDF1 mouse assessed as increase in host life span at 21 mg/kg, ip administered as single dose on 1 or 2 days post-tumor implantation; assay type: functional; settings: route intraperitoneal
In short: (§1)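 BDF1 mice (C57Blk/6 × DBA/2) implanted sc by trocar with ~40 mg Lewis lung tumor fragments from bacteriologically sterile donor tumors. Single ip dose on day 1 or 2, as a solution or suspension in water (CMC or gum acacia) or saline (HPC or Tween 80). Read-out is […]. Same-dose toxicity controls were run in nontumor-bearing mice.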

[2] = Antitumor activity against mouse early Lewis lung carcinoma allografted in BDF1 mouse assessed as increase in host life span at 48 mg/kg, ip administered as single dose on 1 or 2 days post-tumor implantation; assay type: functional; settings: route intraperitoneal; in short: as §1
[3] = Antitumor activity against mouse early Lewis lung carcinoma allografted in BDF1 mouse assessed as time delay in tumor growth at 21 mg/kg, ip administered as single dose on 1 or 2 days post-tumor implantation; assay type: functional; settings: route intraperitoneal
In short: (§2)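 BDF1 mice (C57Blk/6 × DBA/2) implanted sc by trocar with ~40 mg Lewis lung tumor fragments from bacteriologically sterile donors. A single ip dose was given on day 1 or 2, as a solution or suspension in water or saline with suspending agent, at ≤0.5 ml. Tumors were measured by caliper at least twice weekly, with weight = ab²/2. Delay was taken as the days for the tumor to reach 1 g.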

Mus musculus [4] = experiment: Antitumor activity against mouse advanced Lewis lung carcinoma allografted in BDF1 mouse assessed as complete regression of established tumor at 48 mg/kg, ip administered as single dose on 7th day post-tumor implantation; assay type: functional, organism-based; parameters: dose 48 mg/kg
In short: (§3)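 BDF1 mice (C57Blk/6 × DBA/2) implanted sc by trocar with Lewis lung tumor fragments of about 40 mg, taken only from bacteriologically sterile donor tumors. Mice bearing tumors of about 400 mg (day 6-7) were selected. Each received a single ip dose on day 7, at or below the LD10 in normal mice. Groups were of 10 mice. Tumor weight was taken from calipers as w = ab²/2, measured at least twice weekly. Matched non-tumor mice served as toxicity controls.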

Mus musculus [5] = experiment: Antitumor activity against mouse advanced Lewis lung carcinoma allografted in BDF1 mouse assessed as complete regression of established tumor at 21 mg/kg, ip administered as single dose on 7th day post-tumor implantation; assay type: functional, organism-based; parameters: dose 21 mg/kg; in short: as §3
Mus musculus [6] = experiment: Antitumor activity against mouse advanced Lewis lung carcinoma allografted in BDF1 mouse assessed as disease cure at 32 mg/kg, ip administered as single dose on 7th day post-tumor implantation measured for 80 days post-drug treatment; assay type: functional, organism-based; parameters: dose 32 mg/kg; in short: as §3
Mus musculus [7] = experiment: Antitumor activity against mouse advanced Lewis lung carcinoma allografted in BDF1 mouse assessed as disease cure at 21 mg/kg, ip administered as single dose on 7th day post-tumor implantation measured for 80 days post-drug treatment; assay type: functional, organism-based; parameters: dose 21 mg/kg; in short: as §3
Mus musculus [8] = experiment: Antitumor activity against mouse advanced Lewis lung carcinoma allografted in BDF1 mouse assessed as disease cure at 48 mg/kg, ip administered as single dose on 7th day post-tumor implantation measured for 80 days post-drug treatment; assay type: functional, organism-based; parameters: dose 48 mg/kg; in short: as §3
[9] = Antitumor activity against mouse advanced Lewis lung carcinoma allografted in BDF1 mouse assessed as increase in host life span at 21 mg/kg, ip administered as single dose on 7th day post-tumor implantation; assay type: functional; settings: route intraperitoneal
In short: (§4)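 BDF1 mice (C57Blk/6 × DBA/2) implanted sc by trocar with about 40 mg Lewis lung tumor fragments from bacteriologically sterile donors. Advanced-disease groups held tumors of about 400 mg by day 6-7, sized by caliper (w = ab²/2). Single ip injection on day 7, in water or saline vehicle, at or below the LD10 in normal mice. Tumors measured at least twice weekly.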

[10] = Antitumor activity against mouse advanced Lewis lung carcinoma allografted in BDF1 mouse assessed as increase in host life span at 48 mg/kg, ip administered as single dose on 7th day post-tumor implantation; assay type: functional; settings: route intraperitoneal; in short: as §4
Mus musculus [11] = experiment: Antitumor activity against mouse advanced Lewis lung carcinoma allografted in BDF1 mouse assessed as complete regression of established tumor at 32 mg/kg, ip administered as single dose on 7th day post-tumor implantation; assay type: functional, organism-based; parameters: dose 32 mg/kg; in short: as §4
[12] = Antitumor activity against mouse advanced Lewis lung carcinoma allografted in BDF1 mouse assessed as increase in host life span at 32 mg/kg, ip administered as single dose on 7th day post-tumor implantation; assay type: functional; settings: route intraperitoneal; in short: as §4
[13] = Antitumor activity against mouse early Lewis lung carcinoma allografted in BDF1 mouse assessed as time delay in tumor growth at 48 mg/kg, ip administered as single dose on 1 or 2 days post-tumor implantation; assay type: functional; settings: route intraperitoneal; in short: as §2
Mus musculus [14] = experiment: Antitumor activity against mouse advanced Lewis lung carcinoma allografted in ip dosed BDF1 mouse assessed as complete regression of established tumor administered as single dose on day 6 or 7 post-tumor implantation; assay type: functional, organism-based; in short: as §3
Mus musculus [15] = experiment: Antitumor activity against mouse advanced Lewis lung carcinoma allografted in ip dosed BDF1 mouse assessed as disease cure administered as single dose on day 6 or 7 post-tumor implantation; assay type: functional, organism-based; in short: as §3
[16] = Antitumor activity against mouse advanced Lewis lung carcinoma allografted in ip dosed BDF1 mouse assessed as increase in host lifespan administered as single dose on day 6 or 7 post-tumor implantation; assay type: functional
In short: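 Advanced Lewis lung model: about 40 mg fragments implanted sc by trocar into BDF1 mice, and mice with tumors of about 400 mg (day 6-7) selected. Tumor weight from calipers, w = ab²/2. Agent given as one ip dose in distilled water or physiological saline. Nontumor-bearing mice received matching doses as toxicity controls.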

[17] = Antitumor activity against mouse early Lewis lung carcinoma allografted in BDF1 mouse assessed as increase in host life span at 30 mg/kg, ip administered as single dose on 1 or 2 days post-tumor implantation; assay type: functional; settings: route intraperitoneal; in short: as §1
[18] = Antitumor activity against mouse early Lewis lung carcinoma allografted in BDF1 mouse assessed as increase in host life span at 45 mg/kg, ip administered as single dose on 1 or 2 days post-tumor implantation; assay type: functional; settings: route intraperitoneal; in short: as §1
[19] = Antitumor activity against mouse early Lewis lung carcinoma allografted in BDF1 mouse assessed as time delay in tumor growth at 30 mg/kg, ip administered as single dose on 1 or 2 days post-tumor implantation; assay type: functional; settings: route intraperitoneal; in short: as §2
[20] = Antitumor activity against mouse early Lewis lung carcinoma allografted in BDF1 mouse assessed as time delay in tumor growth at 45 mg/kg, ip administered as single dose on 1 or 2 days post-tumor implantation; assay type: functional; settings: route intraperitoneal; in short: as §2
[21] = Antitumor activity against mouse early Lewis lung carcinoma allografted in ip dosed BDF1 mouse assessed as disease cure administered as single dose on 1 or 2 days post-tumor implantation measured for 80 days post-drug treatment; assay type: functional
In short: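 BDF1 mice implanted sc by trocar with ~40 mg Lewis lung fragments from sterile donor tumors. A single ip dose was given on day 1 or 2 after implant, in water or saline vehicle. Cures were scored in animals observed for at least 80 days after treatment. Drug-toxicity controls were matched non-tumor-bearing mice monitored for body weight and deaths.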

L1210 = experiment: Antitumor activity against mouse L1210 cells allografted in ip dosed mouse assessed as disease cure administered as single dose; assay type: functional, organism-based
[22] = Antitumor activity against mouse early Lewis lung carcinoma allografted in BDF1 mouse assessed as increase in host life span at 26 mg/kg, ip administered as single dose on 1 or 2 days post-tumor implantation; assay type: functional; settings: route intraperitoneal; in short: as §1
[23] = Antitumor activity against mouse early Lewis lung carcinoma allografted in BDF1 mouse assessed as increase in host life span at 34 mg/kg, ip administered as single dose on 1 or 2 days post-tumor implantation; assay type: functional; settings: route intraperitoneal; in short: as §1
[24] = Antitumor activity against mouse advanced Lewis lung carcinoma allografted in BDF1 mouse assessed as increase in host life span at 26 mg/kg, ip administered as single dose on 7th day post-tumor implantation; assay type: functional; settings: route intraperitoneal; in short: as §4
[25] = Antitumor activity against mouse early Lewis lung carcinoma allografted in BDF1 mouse assessed as time delay in tumor growth at 26 mg/kg, ip administered as single dose on 1 or 2 days post-tumor implantation; assay type: functional; settings: route intraperitoneal; in short: as §2
[26] = Antitumor activity against mouse early Lewis lung carcinoma allografted in BDF1 mouse assessed as time delay in tumor growth at 34 mg/kg, ip administered as single dose on 1 or 2 days post-tumor implantation; assay type: functional; settings: route intraperitoneal; in short: as §2
[27] = Ratio of ED50 for antitumor activity against mouse L1210 cells allografted in ip dosed mouse to LD10 for mouse

Compound: CC(=O)OC[C@H]1CC[C@H](NC(=O)N(CCF)N=O)CC1
- ILS at 21 mg/kg [1]: 24%
- ILS at 48 mg/kg [2]: 7%
- Time [3]: 1.3 days
- inhibition (Mus musculus [4]): inactive
- inhibition (Mus musculus [5]): inactive
- Activity (Mus musculus [6]): inactive
- Activity (Mus musculus [7]): inactive
- Activity (Mus musculus [8]): inactive
- ILS at 21 mg/kg [9]: 26%
- ILS at 48 mg/kg [10]: 26%
- inhibition (Mus musculus [11]): inactive
- ILS at 32 mg/kg [12]: 13%
- Time [13]: 12 days
- inhibition (Mus musculus [14]): inactive
- Activity (Mus musculus [15]): inactive
- ILS [16]: >25%

Compound: O=NN(CCCl)C(=O)N[C@H]1CC[C@@H](O)CC1
- ILS at 30 mg/kg [17]: 92%
- ILS at 45 mg/kg [18]: 110%
- Time [19]: 5.1 days
- Time [20]: 18 days
- Activity [21]: 10%
- Activity (L1210): inactive
- inhibition (Mus musculus [14]): inactive
- ILS [16]: <25%

Compound: O=NN(CCCl)C(=O)N[C@H]1CC[C@H](CC(=O)O)CC1
- ILS at 26 mg/kg [22]: 34%
- ILS at 34 mg/kg [23]: 23%
- ILS at 26 mg/kg [24]: 24%
- Time [25]: 10 days
- Time [26]: 11 days
- Activity [21]: >50%
- Ratio [27]: 0.3
- inhibition (Mus musculus [14]): inactive
- Activity (Mus musculus [15]): inactive
- ILS [16]: >25%

From ChEMBL document CHEMBL3271979, “Inhibition of solid tumors by nitrosoureas. 1. Lewis lung carcinoma” (1977)
